The results in this text go back to ChEMBL document CHEMBL3407362, “Design and synthesis of potent and multifunctional aldose reductase inhibitors based on quinoxalinones” (J Med Chem, 2015).

In series [1] the target is Aldo-keto reductase family 1 member B1 (Rattus norvegicus, UniProt P07943). Description: Inhibition of Wistar rat lenses ALR2 using D,L-glyceraldehyde as substrate preincubated for 10 mins before substrate addition measured after 4 mins by spectrophotometry.
The species named for the next series is Rattus norvegicus. Briefly: Selectivity ratio for Wistar rat lenses ALR2 over Wistar rat kidney ALR1. It is filed as tissue-based. Conditions: Lens of camera-type eye.
A short description of series [2]: Antioxidant activity assessed as DPPH scavenging activity at 100 uM after 30 mins by UV spectrophotometry. It is filed as physicochemical. Conditions: 0.5 h. (In general: DPPH is a stable violet radical that fades when it is reduced.)
Series [3] can be described thus: Antioxidant activity assessed as DPPH scavenging activity after 30 mins by UV spectrophotometry. In kind it is physicochemical.
A further series deals with Brain. Briefly: Antioxidant activity in rat brain assessed as inhibition of lipid peroxidation by TBARS assay. It is filed as functional, tissue-based. The procedure, abridged:
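Fresh rat brain homogenized in ice-cold saline, centrifuged; lipoperoxidation driven by Fe(III)/ascorbic acid, compounds at 100 μM; malondialdehyde measured as TBARS (trichloroacetic acid, then thiobarbituric acid, red color at 532 nm); protein by Coomassie method.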

A short description of series [4]: Antioxidant activity assessed as DPPH scavenging activity at 50 uM after 30 mins by UV spectrophotometry. In kind it is physicochemical. Conditions: 0.5 h.
A short description of series [5]: Antioxidant activity assessed as DPPH scavenging activity at 10 uM after 30 mins by UV spectrophotometry. It is filed as physicochemical. Conditions: 0.5 h.

Active and inactive are the calls of the source. The rule behind the calls is not given here.

The IC50 is the concentration at which inhibition is half-maximal.

In series [1], `O=C(O)Cn1c(=O)c(Sc2ccc(Br)cc2)nc2ccc(Br)cc21` registered a concentration for half-maximal inhibition (IC50) of 467 nM. Besides, the Selectivity ratio in the series listed under Rattus norvegicus is 3.7.

As for `O=C(O)Cn1c(=O)c(-c2ccccc2)nc2ccccc21`, 5980 nM corresponded to half-maximal inhibition in series [1] (IC50).

Regarding `O=C(O)Cn1c(=O)c(-c2c[nH]c3ccccc23)nc2ccccc21`, the half-inhibitory concentration (IC50) in series [1] worked out at 639 nM.

Turning to `O=C(O)Cn1c(=O)c(Sc2ccc(Cl)cc2)nc2ccccc21`, half-maximal inhibition in series [1] (IC50) required 273 nM. For the same compound, in the series filed under Rattus norvegicus, the Selectivity ratio amounted to 1.9.

For the compound `O=C(O)Cn1c(=O)c(Sc2ccc(Cl)cc2)nc2ccc(Cl)cc21`, half-maximal inhibition in series [1] (IC50) was put at 158 nM. For the same compound, the Selectivity ratio in the series filed under Rattus norvegicus was found to be 5.1.

Compound `O=C(O)Cn1c(=O)c(-c2ccc(O)cc2)nc2ccccc21` displayed a half-maximal inhibitory concentration (IC50) in series [1] of 2590 nM.

In the case of `O=C(O)Cn1c(=O)c(-c2cc3ccccc3s2)nc2ccc(Cl)cc21`, the IC50 in series [1] amounted to 238 nM.

Regarding `O=C(O)Cn1c(=O)c(-c2ccc(F)cc2)nc2ccc(-c3ccc(F)cc3)cc21`, 2130 nM corresponded to half-maximal inhibition in series [1] (IC50).

`O=C(O)Cn1c(=O)c(Sc2ccc(Br)cc2)nc2ccc(F)cc21` came in with an IC50 in series [1] of 191 nM. In addition, the Selectivity ratio in the series filed under Rattus norvegicus was found to be 1.9.

As to `O=C(O)Cn1c(=O)c(Cc2ccccc2)nc2ccccc21`, the IC50 in series [1] came out at 1110 nM.

`COc1ccc(/C=C/c2nc3ccccc3n(CC(=O)O)c2=O)cc1`: in series [1], the IC50 turned out to be 4180 nM.

On to `O=C(O)Cn1c(=O)c(-c2c[nH]c3ccccc23)nc2ccc(Br)cc21`, for which the IC50 in series [1] came to 368 nM.

On to `O=C(O)Cn1c(=O)c(Sc2ccccc2)nc2ccccc21`, for which half-maximal inhibition in series [1] (IC50) required 421 nM. Also, in the series filed under Rattus norvegicus, the Selectivity ratio turned out to be 2.7.

As for `O=C(O)Cn1c(=O)c(-c2ccc(F)cc2)nc2ccc(F)cc21`, inhibition in series [1] was half-maximal at 874 nM (IC50).

With `O=C(O)Cn1c(=O)c(-c2ccc(O)cc2O)nc2cc(F)ccc21`, in series [1], 63 nM corresponded to half-maximal inhibition (IC50).

In the case of `O=C(O)Cn1c(=O)c(-c2ccc(F)cc2)nc2ccc(Cl)cc21`, half-maximal inhibition in series [1] (IC50) required 1520 nM.

Regarding `O=C(O)Cn1c(=O)c(Sc2ccc(Br)cc2)nc2cc(Br)ccc21`, 319 nM corresponded to half-maximal inhibition in series [1] (IC50). Besides, the Selectivity ratio in the series listed under Rattus norvegicus was 10.2.

As for `O=C(O)Cn1c(=O)c(CCc2ccc(O)cc2)nc2ccccc21`, the IC50 in series [1] turned out to be 798 nM. In series [2], the Activity worked out at 16.2%.

With `O=C(O)Cn1c(=O)c(/C=C/c2ccc(O)cc2)nc2ccccc21`, the figures for the concentration for half-maximal inhibition (IC50) in series [1] and in series [3] were 182 nM and 51500 nM, respectively. The Activity in series [2] was 71.8%. Besides, the inhibition result in the series on Brain was “Active”.

`COc1cc(/C=C/c2nc3ccccc3n(CC(=O)O)c2=O)ccc1O`: the half-maximal inhibitory concentration (IC50) in series [1] came to 419 nM; in series [3] it was 24100 nM. Further, the Activity in series [4] is recorded as 68.8%; in series [2], 95.4%; in series [5] it was 39.6%. For the same compound, in the series on Brain, the inhibition entry was “Active”.

Turning to `O=C(O)Cn1c(=O)c(/C=C/c2ccc(O)cc2)nc2ccc(F)cc21`, the IC50 in series [1] was 153 nM. Also, the Activity in series [2] is listed as 67.2%. For the same compound, in the series with Brain, the inhibition entry is “Active”.

The compound `O=C(O)Cn1c(=O)c(-c2ccc(O)cc2O)nc2ccc(Cc3ccc(F)cc3)cc21` returned an IC50 in series [1] of 3340 nM.

In turn, `O=C(O)Cn1c(=O)c(-c2ccc(O)cc2O)nc2ccccc21` came in with an IC50 in series [1] of 397 nM.

With `O=C(O)Cn1c(=O)c(-c2ccc(O)cc2O)nc2cc(Br)ccc21`, the half-inhibitory concentration (IC50) in series [1] was found to be 139 nM.

Regarding `O=C(O)Cn1c(=O)c(Oc2ccccc2)nc2ccccc21`, the IC50 in series [1] turned out to be 468 nM. The Selectivity ratio in the series listed under Rattus norvegicus turned out to be 12.5.

Take `O=C(O)Cn1c(=O)c(-c2ccc(O)cc2O)nc2cc(Cl)ccc21`: half-maximal inhibition in series [1] (IC50) required 95 nM.

Regarding `O=C(O)Cn1c(=O)c(Sc2ccc(Cl)cc2)nc2ccc(F)cc21`, in series [1], the IC50 turned out to be 56 nM. The Selectivity ratio in the series filed under Rattus norvegicus stood at 3.1.

`O=C(O)Cn1c(=O)c(-c2ccc(F)cc2)nc2ccccc21` showed an IC50 in series [1] of 3380 nM.

As for `O=C(O)Cn1c(=O)c(Sc2ccc(Br)cc2)nc2ccc(Cl)cc21`, in series [1], half-maximal inhibition (IC50) required 326 nM. Besides, the Selectivity ratio in the series filed under Rattus norvegicus was found to be 6.1.

For `O=C(O)Cn1c(=O)c(-c2ccc(O)cc2O)nc2ccc(Cl)cc21`, the IC50 in series [1] turned out to be 69 nM.

In turn, `O=C(O)Cn1c(=O)c(-c2ccc(O)cc2O)nc2ccc(Br)cc21` showed a half-inhibitory concentration (IC50) in series [1] of 91 nM.

Consider `O=C(O)Cn1c(=O)c(Sc2ccc(Br)cc2)nc2ccccc21`, for which inhibition in series [1] was half-maximal at 296 nM (IC50). The Selectivity ratio in the series listed under Rattus norvegicus was 6.9.

On to `O=C(O)Cn1c(=O)c(CCc2ccc(O)cc2)nc2ccc(F)cc21`, for which 652 nM corresponded to half-maximal inhibition in series [1] (IC50). In addition, in series [2], the Activity is 14.7%.

In the case of `O=C(O)Cn1c(=O)c(-c2ccc(O)cc2O)nc2ccc(F)cc21`, in series [1], 32 nM corresponded to half-maximal inhibition (IC50).

In series [1], `O=C(O)Cn1c(=O)c(Sc2ccc(Cl)cc2)nc2ccc(Br)cc21` gave a half-inhibitory concentration (IC50) of 395 nM. Also, in the series listed under Rattus norvegicus, the Selectivity ratio was determined as 8.3.
